Source: PubChem (several laboratories)
m5-HT2A agonist: activates the mouse 5-HT2A serotonin receptor; CHO-K1 mHTR2A beta-arrestin complementation, luminescence; percent of 30 µM serotonin response; P35363; activation, % at 7.6 µM; 0.66% of 360,000 active;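 active = activation above a run cutoff, the mean activation of all tested compounds plus 3 SD, cut at about 14% in these data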;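 note: 0% = plate median of compound wells and 100% = 30 µM serotonin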
Target sequence (P35363 whole entry, looked up): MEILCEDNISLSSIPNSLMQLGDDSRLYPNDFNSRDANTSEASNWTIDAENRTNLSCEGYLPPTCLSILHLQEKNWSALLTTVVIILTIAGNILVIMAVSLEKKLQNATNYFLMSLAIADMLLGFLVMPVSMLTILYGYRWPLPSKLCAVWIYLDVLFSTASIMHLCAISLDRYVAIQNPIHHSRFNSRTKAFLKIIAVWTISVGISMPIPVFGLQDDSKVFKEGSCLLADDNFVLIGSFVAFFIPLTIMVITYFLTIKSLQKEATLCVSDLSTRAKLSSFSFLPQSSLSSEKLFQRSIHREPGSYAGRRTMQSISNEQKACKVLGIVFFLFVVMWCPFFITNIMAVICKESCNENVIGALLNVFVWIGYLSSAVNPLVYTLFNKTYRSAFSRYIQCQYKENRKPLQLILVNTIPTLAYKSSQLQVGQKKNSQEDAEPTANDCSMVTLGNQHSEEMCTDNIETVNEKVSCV
SR-BI HDL uptake: mouse SR-BI HDL lipid transfer inhibition; inhibition, % at 12.5 µM; ldlA[mSR-BI] CHO cells, DiI-HDL uptake fluorescence, 3 h; 0.96% of 320,000 active; Q61009;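 active = mean replicate inhibition of at least 70% and a set share of replicates each scoring 70 or more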;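 note: 0% = median of neutral control wells and 100% = median of positive control wells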
Calb FLC: affects C. albicans growth with fluconazole. 0.57% of 300,000 active. AID 1979. growth inhibition, % (no concentration beside the values). C. albicans CaCi-2 + fluconazole, Alamar Blue growth, 48 h;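 active = growth inhibition above about 58% in most replicates, limit read from the data, passing the limit was not always enough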;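 note: all wells also contain fluconazole at 8 µg/ml as a sub-toxic cotreatment; 0% = median of DMSO wells and 100% = median of geldanamycin control wells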
SR-BI DiI-HDL act: enhances SR-BI lipid uptake from DiI-HDL; CHO ldlA[mSR-BI] cells, DiI-HDL uptake fluorescence, 3 h; 100 = double the neutral-control signal; activation, % at 12.5 µM; 0.096% of 320,000 active; AID 504775;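 active = mean replicate activation of at least 60% and every replicate at or above 60%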;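 note: 0% = median plate neutral-control signal and 100% = twice that signal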
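Material: SR-BI-overexpressing, LDLR-lacking CHO cells | Dosing: Single compound concentration, delivered by pin transfer | Probe or stimulus: Labelled HDL, 10 µg/mL | Signal: Bottom-read cell fluorescence after medium removal, ex 550/em 595 nm | Schedule: 3 h, 37 °C | Evaluation: HDL uptake via cellular fluorescence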
Ins promoter up: MIN6 insulin promoter up-regulation; 0.3% of 190,000 active; AID 1625; MIN6 insulin promoter-GFP reporter, high-content imaging; hits give high values; z-score at 5 µM;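 active = z-score above 3 at 5 µM with at least 500 cells counted in the well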
beta cell repl: inducers of beta-cell replication in MIN6 cells. MIN6 cells proliferation, ATPlite luminescence, 48 h; cells starved in 0.2% serum; 100% = growth in 10% serum. 0.29% of 330,000 active. AID 2380. proliferation, % at 10 µM;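 active = compounds whose signal lies at least 3.5 SD above the mean of all wells on their plate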;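 note: 0% = DMSO-treated cells in low-serum medium and 100% = 10% serum control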
MOR ag counter: OPRM1 agonism in mouse HTR2A counterscreen. shares compounds with m5-HT2A agonist. U2OS OPRM1 beta-arrestin PathHunter, luminescence; DMSO 0%, DAMGO 9.3 µM 100%. activation, % at 9.3 µM. 5.3% of 2,300 active. AID 624380;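 active = mean activation above the mean of DMSO-only wells plus 3 SD, cut at about 0.5% in these data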
m5-HT2A ag conf: confirmation of mouse HTR2A serotonin receptor agonists | 19% of 2,300 active | activation, % at 7.6 µM | shares compounds with m5-HT2A agonist | AID 624381 | CHO-K1 PathHunter beta-arrestin recruitment, luminescence; DMSO 0%, 30 µM serotonin 100%;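 active = mean activation across triplicates above the hit threshold derived in the original primary screen, cut at about 15% in these data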
* = called active by the depositor; ? = inconclusive; . = no result given. This is a sample that favours compounds with a hit; in the whole collection about 2.4% have one here.

SMILES	m5-HT2A agonist	SR-BI HDL uptake	Calb FLC	SR-BI DiI-HDL act	Ins promoter up	beta cell repl	MOR ag counter	m5-HT2A ag conf
OCC1(Cc2ccc(Cl)cc2)CCN(CCCc2ccccc2)CC1	18*	-4	-11	4	.	-5	0	44*
Cc1ccccc1NCC(=O)N/N=C/c1c(C)c(C(=O)c2ccc(Cl)cc2)n2ccccc12	15*	51	-16	-51	.	0	0	24*
S=c1[nH]nc2ccccn12	21*	-37	.	37	.	.	-1	-4
O=C1NC[C@H](CCCCN2C[C@H](Cc3ccc(O)cc3)N(Cc3ccccc3)C(=O)C2=O)N(CC2CCCCC2)C1=O	5	.	.	.	.	.	.	.
O=C(Nc1ccc(S(=O)(=O)N2CCCCCC2)cc1)c1ccco1	15*	18	-35	-18	-0.21	-3	-1	-2
CCCCN(C)C(=O)c1sc(=O)n(Cc2cc(Cl)ccc2OC)c1C	17*	.	.	.	.	.	-1	-6
CC[n+]1c(/C=C2/C=C(C)CC(C)C2)sc2ccccc21 (stereo not given)	6	0	7	0	?	-6	.	.
CCc1nnc(NC(=O)CN2CCCC(C)C2)s1 (stereo not given)	3	-20	6	20	.	0	.	.
COCCN1C(=O)CN(S(C)(=O)=O)CC1(C)C(=O)Nc1c(C)cccc1C (stereo not given)	-2	.	.	.	.	.	.	.
O=C(O)C(CCCCNS(=O)(=O)c1ccc(F)cc1)NS(=O)(=O)c1ccc(F)cc1 (stereo not given)	6	-3	9	3	.	-1	.	.
O=C(CCCOc1ccccc1)Nc1nc2ccccc2[nH]1	1	1	-6	-1	-0.26	-1	.	.
OC(c1ccc(F)cc1)(C1CCCCC1)C(CN1CCOCC1)c1ccccc1 (stereo not given)	-4	-10	-4	10	.	-3	.	.
COc1ccc(-c2ccc3c(c2)c(Sc2ccccc2)c(-c2ccccc2)n3C)cc1	2	.	.	.	.	.	.	.
O=C(/C=C/c1ccccc1Cl)N(c1ccccn1)C1CCCCC1	16*	-44	-11	44	-1.1	-2	0	40*
CCCCN(C)c1c(C)nc2ccc(C(=O)Nc3ccc(OC)c(OC)c3)cn12	-1	.	.	.	.	.	.	.
O=C1[C@H]2[C@@H](c3ccccc3)N[C@]3(CCCN(CC4CCCCC4)C3=O)[C@H]2C(=O)N1Cc1ccccc1	2	.	.	.	.	.	.	.
CCc1cc(=O)oc2c(C)c(O)c(CN3CCCCC3)cc12	22*	17	-17	-17	0.62	-4	-1	-2
CCOc1ccc(N2CC(C(=O)Nc3nnc(SCCOC)s3)CC2=O)cc1 (stereo not given)	4	-4	-3	4	.	0	.	.
CCCOC(=O)C[N+](C)(C)CCOC1CC2CCC1(C)C2(C)C (stereo not given)	-4	-10	-8	10	-0.75	-5	.	.
CC(C)(C)Nc1nc(NCc2cccnc2)nc(N2CCOCC2)n1	-1	2	-11	-2	.	-3	.	.
C[C@H](NC(=O)[C@@H]1CSC2c3ccccc3C(=O)N21)C(=O)NCc1c(F)cccc1Cl (stereo not given in full)	17*	-15	8	15	.	-3	0	-4
CCc1cc2c(SCc3ccc(C(=O)OC)o3)ncnc2s1	15*	-14	1	14	.	0	0	-2
COc1ccc(OCC(=O)NC(=S)NNC(=O)COc2ccc(Br)cc2Cl)cc1	16*	9	-87	-9	0.31	-4	-1	-3
O=C(NNc1ccccc1)OCc1ccccc1	-3	.	.	.	.	.	.	.
O=C(c1cccc(Cl)c1)N1CCC(N2CCC(C(=O)N3CCCC3)CC2)CC1	0	-8	6	8	.	0	.	.
SMILES	m5-HT2A agonist	SR-BI HDL uptake	Calb FLC	SR-BI DiI-HDL act	Ins promoter up	beta cell repl	MOR ag counter	m5-HT2A ag conf
O=C(Nc1ccc2c(c1)OCCO2)C(CCc1ccccc1)N(Cc1ccccc1)Cc1ccccc1 (stereo not given)	18*	.	.	.	.	.	-1	-6
COc1ccc(C(NC(=O)C2CCN(CCOc3ccc(Cl)cc3Cl)CC2)c2cccs2)cc1 (stereo not given)	-3	.	.	.	.	.	.	.
CN(C(=O)COC(=O)c1cncc(Br)c1)C1CCCCC1	19*	-5	.	5	.	-3	0	0
Cc1cc(C)n2nc(C(=O)OCC(=O)N3C(C)CCCC3C)nc2n1 (stereo not given)	8	-22	-2	22	.	6	.	.
CCc1ccc(OC(C)C(=O)N(Cc2ccco2)C2CCS(=O)(=O)C2)cc1 (stereo not given)	23*	-16	-5	16	.	-1	-1	-5
Cc1ccc(C)c(NC(=O)c2ccc[n+](Cc3ccc([N+](=O)[O-])cc3)c2)c1	15*	-1	-2	1	.	2	-1	-3
O=C(NC(=S)Nc1ccccc1N1CCCCC1)c1ccc(F)cc1Cl	17*	46	.	-46	.	-7	-1	-5
CCC(CC)C(=O)Nc1nnc(S(=O)(=O)Nc2ccccc2C)s1	1	-19	1	19	.	-4	.	.
CCCCCOC(=O)C1=C(C)Nc2nnnn2C1c1ccccc1Cl (stereo not given)	19*	-11	47	11	.	-5	0.5*	2
CCOC(=O)c1ccc(Oc2nc(OC)nc(N(C)C)n2)cc1	18*	29	4	-29	0.26	4	-1	0
Cc1ccc(S(=O)(=O)N2CCN(C(=O)CSCc3ccc(C(C)C)cc3)CC2)cc1	15*	-8	.	8	.	-6	0	-2
CC(C)C(OC(=O)c1ccc(Cl)nc1)C(=O)NC1CCCCC1 (stereo not given)	3	.	0	.	.	-1	.	.
O=C(c1ccco1)N1CCN(c2c(-c3ccccc3)c3cc(Cl)ccc3[nH]c2=O)CC1	52*	9	13	-9	-1.4	-5	1.3*	24*
COc1cccc(/C=C/c2nc(C#N)c(NCC(C)C)o2)c1	-1	46	0	-46	.	-1	.	.
CCCc1nc2ccc(C)cn2c1Cc1ccc(C)cc1	1	.	.	.	.	.	.	.
Cc1ccc(S(=O)(=O)CC(=O)N2CCCC2)cc1	-4	-3	6	3	0.36	-2	.	.
